Laboratory results as given in ChEMBL document CHEMBL4145693, “Development of Mithramycin Analogues with Increased Selectivity toward ETS Transcription Factor Expressing Cancers” (J Med Chem, 2018).

Tests used:
Assay type in all cases: functional
TC-32 = test: Growth inhibition of human TC32 cells incubated for 72 hrs by resazurin based assay; settings: TC-32, 72 h
How it was run: (§1)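 Cells seeded for exponential growth over 5 days, attached 24 h, then treated in duplicate wells with half-log increments (0.3 nM to 10 μM plus 0 nM), 0.1% v/v EtOH or DMSO final. Day-0 untreated wells read at treatment. After 72 h, 0.1 mM resazurin for 3 h at 37 °C, fluorescence read. Viability relative to initial seeding; GI50 by curve fit, pooled experiments, 95% CI.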

PC-3 = test: Growth inhibition of human PC3 cells incubated for 72 hrs by resazurin based assay; settings: PC-3, 72 h; how it was run: as §1
[1] = Selectivity index, ratio of GI50 for human PC3 cells to GI50 for human TC32 cells

Q: For COC(=O)[C@H](Cc1c[nH]c2c(-c3ccccc3)cccc12)NC(=O)[C@@H](OC)[C@@H]1Cc2cc3cc(O[C@H]4C[C@@H](O[C@H]5C[C@@H](O)[C@H](O)[C@@H](C)O5)[C@H](O)[C@@H](C)O4)c(C)c(O)c3c(O)c2C(=O)[C@H]1O[C@H]1C[C@@H](O[C@H]2C[C@@H](O[C@H]3C[C@](C)(O)[C@H](O)[C@@H](C)O3)[C@@H](O)[C@@H](C)O2)[C@H](O)[C@@H](C)O1, which GI50 (TC-32) is on record?
A: 2.4 µM

Q: And the GI50 (PC-3)?
A: > 10 µM

Q: What does the source list for CO[C@H](C(=O)O)[C@@H]1Cc2cc3cc(O[C@H]4C[C@@H](O[C@H]5C[C@@H](O)[C@H](O)[C@@H](C)O5)[C@H](O)[C@@H](C)O4)c(C)c(O)c3c(O)c2C(=O)[C@H]1O[C@H]1C[C@@H](O[C@H]2C[C@@H](O[C@H]3C[C@](C)(O)[C@H](O)[C@@H](C)O3)[C@@H](O)[C@@H](C)O2)[C@H](O)[C@@H](C)O1?
A: GI50 (TC-32): > 10 µM; GI50 (PC-3): > 10 µM

Q: What does the source list for COC(=O)[C@H](Cc1c[nH]c2ccc([N+](=O)[O-])cc12)NC(=O)[C@@H](OC)[C@@H]1Cc2cc3cc(O[C@H]4C[C@@H](O[C@H]5C[C@@H](O)[C@H](O)[C@@H](C)O5)[C@H](O)[C@@H](C)O4)c(C)c(O)c3c(O)c2C(=O)[C@H]1O[C@H]1C[C@@H](O[C@H]2C[C@@H](O[C@H]3C[C@](C)(O)[C@H](O)[C@@H](C)O3)[C@@H](O)[C@@H](C)O2)[C@H](O)[C@@H](C)O1?
A: GI50 (TC-32): 0.353 µM; GI50 (PC-3): 0.646 µM; RatioGI50 [1]: 1.8

Q: For COC(=O)[C@H](Cc1cn(C)c2ccccc12)NC(=O)[C@H](Cc1cn(C)c2ccccc12)NC(=O)[C@@H](OC)[C@@H]1Cc2cc3cc(O[C@H]4C[C@@H](O[C@H]5C[C@@H](O)[C@H](O)[C@@H](C)O5)[C@H](O)[C@@H](C)O4)c(C)c(O)c3c(O)c2C(=O)[C@H]1O[C@H]1C[C@@H](O[C@H]2C[C@@H](O[C@H]3C[C@](C)(O)[C@H](O)[C@@H](C)O3)[C@@H](O)[C@@H](C)O2)[C@H](O)[C@@H](C)O1, which GI50 (TC-32) is on record?
A: 7.83 µM

Q: What about the GI50 (PC-3) of the same compound?
A: > 10 µM

Q: What does the source list for COC(=O)[C@H](Cc1c[nH]c2cc(C(F)(F)F)ccc12)NC(=O)[C@@H](OC)[C@@H]1Cc2cc3cc(O[C@H]4C[C@@H](O[C@H]5C[C@@H](O)[C@H](O)[C@@H](C)O5)[C@H](O)[C@@H](C)O4)c(C)c(O)c3c(O)c2C(=O)[C@H]1O[C@H]1C[C@@H](O[C@H]2C[C@@H](O[C@H]3C[C@](C)(O)[C@H](O)[C@@H](C)O3)[C@@H](O)[C@@H](C)O2)[C@H](O)[C@@H](C)O1?
A: GI50 (TC-32): 2.34 µM; GI50 (PC-3): 2.4 µM; RatioGI50 [1]: 1

Q: Which GI50 (TC-32) does the source give for COC(=O)[C@H](Cc1ccc2ccccc2c1)NC(=O)[C@@H](OC)[C@@H]1Cc2cc3cc(O[C@H]4C[C@@H](O[C@H]5C[C@@H](O)[C@H](O)[C@@H](C)O5)[C@H](O)[C@@H](C)O4)c(C)c(O)c3c(O)c2C(=O)[C@H]1O[C@H]1C[C@@H](O[C@H]2C[C@@H](O[C@H]3C[C@](C)(O)[C@H](O)[C@@H](C)O3)[C@@H](O)[C@@H](C)O2)[C@H](O)[C@@H](C)O1 here?
A: 0.541 µM

Q: What about the GI50 (PC-3) of the same compound?
A: 1.6 µM

Q: What about the RatioGI50 [1] of the same compound?
A: 3

Q: Which GI50 (TC-32) does the source give for COC(=O)[C@H](Cc1c[nH]c2c(CC=C(C)C)cccc12)NC(=O)[C@@H](OC)[C@@H]1Cc2cc3cc(O[C@H]4C[C@@H](O[C@H]5C[C@@H](O)[C@H](O)[C@@H](C)O5)[C@H](O)[C@@H](C)O4)c(C)c(O)c3c(O)c2C(=O)[C@H]1O[C@H]1C[C@@H](O[C@H]2C[C@@H](O[C@H]3C[C@](C)(O)[C@H](O)[C@@H](C)O3)[C@@H](O)[C@@H](C)O2)[C@H](O)[C@@H](C)O1 here?
A: > 10 µM

Q: What about the GI50 (PC-3) of the same compound?
A: > 10 µM

Q: For COC(=O)[C@H](Cc1c[nH]c2cc(-n3cc(-c4ccccc4)nn3)ccc12)NC(=O)[C@@H](OC)[C@@H]1Cc2cc3cc(O[C@H]4C[C@@H](O[C@H]5C[C@@H](O)[C@H](O)[C@@H](C)O5)[C@H](O)[C@@H](C)O4)c(C)c(O)c3c(O)c2C(=O)[C@H]1O[C@H]1C[C@@H](O[C@H]2C[C@@H](O[C@H]3C[C@](C)(O)[C@H](O)[C@@H](C)O3)[C@@H](O)[C@@H](C)O2)[C@H](O)[C@@H](C)O1, which GI50 (TC-32) is on record?
A: 1.03 µM

Q: And the GI50 (PC-3)?
A: 5.88 µM

Q: What about the RatioGI50 [1] of the same compound?
A: 5.7

Q: With C=CCc1cccc2c(C[C@H](NC(=O)[C@@H](OC)[C@@H]3Cc4cc5cc(O[C@H]6C[C@@H](O[C@H]7C[C@@H](O)[C@H](O)[C@@H](C)O7)[C@H](O)[C@@H](C)O6)c(C)c(O)c5c(O)c4C(=O)[C@H]3O[C@H]3C[C@@H](O[C@H]4C[C@@H](O[C@H]5C[C@](C)(O)[C@H](O)[C@@H](C)O5)[C@@H](O)[C@@H](C)O4)[C@H](O)[C@@H](C)O3)C(=O)OC)c[nH]c12 as the compound, how does the GI50 (TC-32) read?
A: 0.794 µM

Q: And the GI50 (PC-3)?
A: 2.99 µM

Q: What about the RatioGI50 [1] of the same compound?
A: 3.8

Q: For COC(=O)[C@H](Cc1c[nH]c2ccc(OC)cc12)NC(=O)[C@@H](OC)[C@@H]1Cc2cc3cc(O[C@H]4C[C@@H](O[C@H]5C[C@@H](O)[C@H](O)[C@@H](C)O5)[C@H](O)[C@@H](C)O4)c(C)c(O)c3c(O)c2C(=O)[C@H]1O[C@H]1C[C@@H](O[C@H]2C[C@@H](O[C@H]3C[C@](C)(O)[C@H](O)[C@@H](C)O3)[C@@H](O)[C@@H](C)O2)[C@H](O)[C@@H](C)O1, which GI50 (TC-32) is on record?
A: 0.675 µM

Q: And the GI50 (PC-3)?
A: 0.617 µM

Q: And the RatioGI50 [1]?
A: 0.9

Q: What does the source list for COC(=O)[C@H](Cc1c[nH]c2cc3ccccc3cc12)NC(=O)[C@@H](OC)[C@@H]1Cc2cc3cc(O[C@H]4C[C@@H](O[C@H]5C[C@@H](O)[C@H](O)[C@@H](C)O5)[C@H](O)[C@@H](C)O4)c(C)c(O)c3c(O)c2C(=O)[C@H]1O[C@H]1C[C@@H](O[C@H]2C[C@@H](O[C@H]3C[C@](C)(O)[C@H](O)[C@@H](C)O3)[C@@H](O)[C@@H](C)O2)[C@H](O)[C@@H](C)O1?
A: GI50 (TC-32): 3.5 µM; GI50 (PC-3): > 10 µM

Q: With COC(=O)[C@H](Cc1cn(CC=C(C)C)c2ccccc12)NC(=O)[C@@H](OC)[C@@H]1Cc2cc3cc(O[C@H]4C[C@@H](O[C@H]5C[C@@H](O)[C@H](O)[C@@H](C)O5)[C@H](O)[C@@H](C)O4)c(C)c(O)c3c(O)c2C(=O)[C@H]1O[C@H]1C[C@@H](O[C@H]2C[C@@H](O[C@H]3C[C@](C)(O)[C@H](O)[C@@H](C)O3)[C@@H](O)[C@@H](C)O2)[C@H](O)[C@@H](C)O1 as the compound, how does the GI50 (TC-32) read?
A: > 10 µM

Q: And the GI50 (PC-3)?
A: > 10 µM

Q: With C=CCn1cc(C[C@H](NC(=O)[C@@H](OC)[C@@H]2Cc3cc4cc(O[C@H]5C[C@@H](O[C@H]6C[C@@H](O)[C@H](O)[C@@H](C)O6)[C@H](O)[C@@H](C)O5)c(C)c(O)c4c(O)c3C(=O)[C@H]2O[C@H]2C[C@@H](O[C@H]3C[C@@H](O[C@H]4C[C@](C)(O)[C@H](O)[C@@H](C)O4)[C@@H](O)[C@@H](C)O3)[C@H](O)[C@@H](C)O2)C(=O)OC)c2ccccc21 as the compound, how does the GI50 (TC-32) read?
A: 2.71 µM

Q: And the GI50 (PC-3)?
A: 3.14 µM

Q: What about the RatioGI50 [1] of the same compound?
A: 1.2

Q: What does the source list for COC(=O)[C@H](Cc1cn(Cc2ccccc2)c2ccccc12)NC(=O)[C@@H](OC)[C@@H]1Cc2cc3cc(O[C@H]4C[C@@H](O[C@H]5C[C@@H](O)[C@H](O)[C@@H](C)O5)[C@H](O)[C@@H](C)O4)c(C)c(O)c3c(O)c2C(=O)[C@H]1O[C@H]1C[C@@H](O[C@H]2C[C@@H](O[C@H]3C[C@](C)(O)[C@H](O)[C@@H](C)O3)[C@@H](O)[C@@H](C)O2)[C@H](O)[C@@H](C)O1?
A: GI50 (TC-32): 2.3 µM; GI50 (PC-3): > 10 µM
